Assay results taken from ChEMBL document CHEMBL3734675, “Synthesis, antimycobacterial and antibacterial activity of fluoroquinolone derivatives containing an 3-alkoxyimino-4-(cyclopropylanimo)methylpyrrolidine moiety” (2015).
In brackets after ≈: the same amount, converted by molar mass.

Legend:
Assay type in all cases: functional
[1] = system: Enterococcus faecalis; assay: Antibacterial activity against Enterococcus faecalis 14-1 after 18 to 24 hrs by two-fold serial dilution method
Outline: (§1)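 Twofold serial dilution in agar media against Gram-positive and Gram-negative strains. Plates incubated at 35 °C for 18–24 h. MIC read as the lowest compound concentration giving complete inhibition of bacterial growth.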

[2] = system: Escherichia coli; assay: Antibacterial activity against Escherichia coli 14-1 after 18 to 24 hrs by two-fold serial dilution method; outline: as §1
[3] = system: Staphylococcus aureus; assay: Antibacterial activity against methicillin-sensitive Staphylococcus aureus 14-1 after 18 to 24 hrs by two-fold serial dilution method; outline: as §1
[4] = system: Staphylococcus aureus; assay: Antibacterial activity against methicillin-sensitive Staphylococcus aureus 14-4 after 18 to 24 hrs by two-fold serial dilution method; outline: as §1
[5] = system: Pseudomonas aeruginosa; assay: Antibacterial activity against Pseudomonas aeruginosa ATCC 27853 after 18 to 24 hrs by two-fold serial dilution method; outline: as §1
[6] = system: Escherichia coli; assay: Antibacterial activity against extended-spectrum beta-lactamase producing Escherichia coli 14-2 after 18 to 24 hrs by two-fold serial dilution method; outline: as §1
[7] = system: Escherichia coli; assay: Antibacterial activity against Escherichia coli 14-2 after 18 to 24 hrs by two-fold serial dilution method; outline: as §1
[8] = system: Escherichia coli; assay: Antibacterial activity against Escherichia coli ATCC 25922 after 18 to 24 hrs by two-fold serial dilution method; outline: as §1
[9] = system: Klebsiella pneumoniae; assay: Antibacterial activity against extended-spectrum beta-lactamase producing Klebsiella pneumoniae 14-19 after 18 to 24 hrs by two-fold serial dilution method; outline: as §1
[10] = system: Klebsiella pneumoniae; assay: Antibacterial activity against Klebsiella pneumoniae 14-4 after 18 to 24 hrs by two-fold serial dilution method; outline: as §1
[11] = system: Pseudomonas aeruginosa; assay: Antibacterial activity against Pseudomonas aeruginosa 14-14 after 18 to 24 hrs by two-fold serial dilution method; outline: as §1
[12] = system: Staphylococcus aureus; assay: Antibacterial activity against methicillin-sensitive Staphylococcus aureus 14-3 after 18 to 24 hrs by two-fold serial dilution method; outline: as §1
[13] = system: Staphylococcus epidermidis; assay: Antibacterial activity against methicillin-resistant Staphylococcus epidermidis 14-37 after 18 to 24 hrs by two-fold serial dilution method
Outline: (§2)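 Agar media, standard twofold serial dilution. MIC is the lowest concentration giving complete inhibition of bacterial growth after incubation at 35 °C for 18–24 h. Ciprofloxacin and levofloxacin were run as comparators.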

[14] = system: Staphylococcus epidermidis; assay: Antibacterial activity against methicillin-resistant Staphylococcus epidermidis 14-21 after 18 to 24 hrs by two-fold serial dilution method; outline: as §2
[15] = system: Klebsiella pneumoniae; assay: Antibacterial activity against Klebsiella pneumoniae 14-1 after 18 to 24 hrs by two-fold serial dilution method; outline: as §1
[16] = system: Streptococcus pneumoniae; assay: Antibacterial activity against methicillin-resistant Streptococcus pneumoniae ATCC 19615 after 18 to 24 hrs by two-fold serial dilution method; outline: as §2
[17] = system: Staphylococcus epidermidis; assay: Antibacterial activity against methicillin-sensitive Staphylococcus epidermidis 14-2 after 18 to 24 hrs by two-fold serial dilution method; outline: as §1
[18] = system: Klebsiella pneumoniae; assay: Antibacterial activity against extended-spectrum beta-lactamase producing Klebsiella pneumoniae 14-17 after 18 to 24 hrs by two-fold serial dilution method; outline: as §1
[19] = system: Enterococcus faecium; assay: Antibacterial activity against Enterococcus faecium 14-6 after 18 to 24 hrs by two-fold serial dilution method; outline: as §1
[20] = system: Pseudomonas aeruginosa; assay: Antibacterial activity against Pseudomonas aeruginosa 14-9 after 18 to 24 hrs by two-fold serial dilution method; outline: as §1
[21] = system: Klebsiella pneumoniae; assay: Antibacterial activity against Klebsiella pneumoniae 14-3 after 18 to 24 hrs by two-fold serial dilution method; outline: as §1
[22] = system: Enterococcus faecium; assay: Antibacterial activity against Enterococcus faecium 14-2 after 18 to 24 hrs by two-fold serial dilution method; outline: as §1
[23] = system: Klebsiella pneumoniae; assay: Antibacterial activity against Klebsiella pneumoniae 14-2 after 18 to 24 hrs by two-fold serial dilution method; outline: as §1
[24] = system: Staphylococcus aureus; assay: Antibacterial activity against methicillin-resistant Staphylococcus aureus 14-4 after 18 to 24 hrs by two-fold serial dilution method; outline: as §2
[25] = system: Klebsiella pneumoniae; assay: Antibacterial activity against extended-spectrum beta-lactamase producing Klebsiella pneumoniae 14-18 after 18 to 24 hrs by two-fold serial dilution method; outline: as §1
[26] = system: Mycobacterium tuberculosis; assay: Antimycobacterial activity against Mycobacterium tuberculosis H37Rv ATCC 27294 incubated for 7 days by microplate Alamar Blue assay; conditions: H37Rv ATCC 27294, 168 h
Outline: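 Fluorescence read-out. MIC is the lowest concentration that reduces fluorescence by at least 90% relative to the mean of replicate bacterium-only controls. Isoniazid and rifampicin were included as reference drugs.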

[27] = system: Enterococcus faecium; assay: Antibacterial activity against Enterococcus faecium 14-5 after 18 to 24 hrs by two-fold serial dilution method; outline: as §1
[28] = system: Staphylococcus aureus; assay: Antibacterial activity against methicillin-resistant Staphylococcus aureus 14-5 after 18 to 24 hrs by two-fold serial dilution method; outline: as §2
[29] = system: Staphylococcus epidermidis; assay: Antibacterial activity against methicillin-resistant Staphylococcus epidermidis 14-22 after 18 to 24 hrs by two-fold serial dilution method; outline: as §2
[30] = system: Staphylococcus aureus; assay: Antibacterial activity against Staphylococcus aureus CMCC 26003 after 18 to 24 hrs by two-fold serial dilution method; outline: as §1
[31] = system: Enterococcus faecalis; assay: Antibacterial activity against Enterococcus faecalis 14-2 after 18 to 24 hrs by two-fold serial dilution method; outline: as §1
[32] = system: Staphylococcus epidermidis; assay: Antibacterial activity against methicillin-resistant Staphylococcus epidermidis 14-39 after 18 to 24 hrs by two-fold serial dilution method; outline: as §2
[33] = system: Escherichia coli; assay: Antibacterial activity against extended-spectrum beta-lactamase producing Escherichia coli 14-1 after 18 to 24 hrs by two-fold serial dilution method; outline: as §1
[34] = system: Pseudomonas aeruginosa; assay: Antibacterial activity against Pseudomonas aeruginosa 14-15 after 18 to 24 hrs by two-fold serial dilution method; outline: as §1
[35] = system: Pseudomonas aeruginosa; assay: Antibacterial activity against Pseudomonas aeruginosa 14-16 after 18 to 24 hrs by two-fold serial dilution method; outline: as §1

Row | SMILES | MIC [1] [mg/L] | MIC [2] [mg/L] | MIC [3] [mg/L] | MIC [4] [mg/L] | MIC [5] [mg/L] | MIC [6] [mg/L] | MIC [7] [mg/L] | MIC [8] [mg/L] | MIC [9] [mg/L] | MIC [10] [mg/L] | MIC [11] [mg/L] | MIC [12] [mg/L] | MIC [13] [mg/L] | MIC [14] [mg/L] | MIC [15] [mg/L] | MIC [16] [mg/L] | MIC [17] [mg/L] | MIC [18] [mg/L] | MIC [19] [mg/L] | MIC [20] [mg/L] | also measured
1 | CC1(CNC2CC2)CN(c2nc3c(cc2F)c(=O)c(C(=O)O)cn3-c2nc(N)c(F)cc2F)C/C1=N/OCc1ccccc1 (stereo not given) | 32 (≈ 52.7 µM) | > 128 | 16 (≈ 26.3 µM) | 4 (≈ 6.58 µM) | 128 (≈ 211 µM) | > 128 | > 128 | 64 (≈ 105 µM) | > 128 | > 128 | 128 (≈ 211 µM) | 8 (≈ 13.2 µM) | 64 (≈ 105 µM) | 32 (≈ 52.7 µM) | > 128 | 8 (≈ 13.2 µM) | 64 (≈ 105 µM) | > 128 | 128 (≈ 211 µM) | 128 (≈ 211 µM) | MIC [21]: 128 mg/L (≈ 211 µM); MIC [22]: 32 mg/L (≈ 52.7 µM); MIC [23]: > 128 mg/L; MIC [24]: 16 mg/L (≈ 26.3 µM); MIC [25]: > 128 mg/L; MIC90 [26]: 16 mg/L (≈ 26.3 µM); MIC [27]: > 128 mg/L; MIC [28]: 32 mg/L (≈ 52.7 µM); MIC [29]: 128 mg/L (≈ 211 µM); MIC [30]: 1 mg/L (≈ 1.65 µM); MIC [31]: 16 mg/L (≈ 26.3 µM); MIC [32]: 128 mg/L (≈ 211 µM); MIC [33]: > 128 mg/L; MIC [34]: 128 mg/L (≈ 211 µM); MIC [35]: > 128 mg/L
2 | CCO/N=C1/CN(c2nc3c(cc2F)c(=O)c(C(=O)O)cn3[C@@H]2C[C@@H]2F)CC1(C)CNC1CC1 (stereo not given in full) | 16 (≈ 33.6 µM) | > 128 | 1 (≈ 2.1 µM) | 1 (≈ 2.1 µM) | 32 (≈ 67.3 µM) | > 128 | > 128 | 2 (≈ 4.21 µM) | 64 (≈ 135 µM) | > 128 | 128 (≈ 269 µM) | 2 (≈ 4.21 µM) | 2 (≈ 4.21 µM) | 4 (≈ 8.41 µM) | 64 (≈ 135 µM) | 0.25 (≈ 0.526 µM) | 16 (≈ 33.6 µM) | 64 (≈ 135 µM) | 4 (≈ 8.41 µM) | 32 (≈ 67.3 µM) | MIC [21]: 128 mg/L (≈ 269 µM); MIC [22]: 4 mg/L (≈ 8.41 µM); MIC [23]: 128 mg/L (≈ 269 µM); MIC [24]: 4 mg/L (≈ 8.41 µM); MIC [25]: 128 mg/L (≈ 269 µM); MIC90 [26]: 0.6 mg/L (≈ 1.26 µM); MIC [27]: 2 mg/L (≈ 4.21 µM); MIC [28]: 2 mg/L (≈ 4.21 µM); MIC [29]: 4 mg/L (≈ 8.41 µM); MIC [30]: 0.015 mg/L (≈ 0.0315 µM); MIC [31]: 1 mg/L (≈ 2.1 µM); MIC [32]: 4 mg/L (≈ 8.41 µM); MIC [33]: 32 mg/L (≈ 67.3 µM); MIC [34]: 64 mg/L (≈ 135 µM); MIC [35]: 64 mg/L (≈ 135 µM)
3 | CO/N=C1/CN(c2nc3c(cc2F)c(=O)c(C(=O)O)cn3[C@@H]2C[C@@H]2F)CC1(C)CNC1CC1 (stereo not given in full) | 16 (≈ 34.7 µM) | > 128 | 1 (≈ 2.17 µM) | 2 (≈ 4.33 µM) | 16 (≈ 34.7 µM) | > 128 | > 128 | 1 (≈ 2.17 µM) | 32 (≈ 69.3 µM) | > 128 | 64 (≈ 139 µM) | 1 (≈ 2.17 µM) | 2 (≈ 4.33 µM) | 4 (≈ 8.67 µM) | 32 (≈ 69.3 µM) | 0.5 (≈ 1.08 µM) | 16 (≈ 34.7 µM) | 64 (≈ 139 µM) | 2 (≈ 4.33 µM) | 16 (≈ 34.7 µM) | MIC [21]: 128 mg/L (≈ 277 µM); MIC [22]: 4 mg/L (≈ 8.67 µM); MIC [23]: 64 mg/L (≈ 139 µM); MIC [24]: 4 mg/L (≈ 8.67 µM); MIC [25]: 64 mg/L (≈ 139 µM); MIC90 [26]: 0.45 mg/L (≈ 0.975 µM); MIC [27]: 4 mg/L (≈ 8.67 µM); MIC [28]: 2 mg/L (≈ 4.33 µM); MIC [29]: 4 mg/L (≈ 8.67 µM); MIC [30]: < 0.008 mg/L; MIC [31]: 1 mg/L (≈ 2.17 µM); MIC [32]: 4 mg/L (≈ 8.67 µM); MIC [33]: 16 mg/L (≈ 34.7 µM); MIC [34]: 64 mg/L (≈ 139 µM); MIC [35]: 32 mg/L (≈ 69.3 µM)
